Assay results gathered from unrelated publications.
Protocols differ between the studies behind these lines.
Target: Tyrosine-protein kinase receptor Tie-1 (TIE1, Homo sapiens, UniProt P35590)

CCCCN(CCCC)C(=O)CN1C[C@@H](c2cc(OC)c3c(c2)OCO3)[C@H](C(=O)O)[C@H]1CC(C)(C)CCC — remaining binding (cell-free assay; competition with immobilised ligand; 1 µM): 94.7%
COc1ncc2cc3ccccc3nc2c1C#N — remaining binding (cell-free assay; competition with immobilised ligand; 5 µM): 100%
COc1ccnn2ncc(-c3ccnc(N(C)C)n3)c12 — remaining binding (binding; 1 µM): 81%
O=C(c1ccc(Nc2nccc(-c3cc4ccccc4s3)n2)cc1)N1CCC(N2CCCC2)CC1 — remaining binding (binding; competition with immobilised ligand; 1 µM): 23%
CNC(=O)[C@@H]1CC[C@@H](n2c(-c3ccc4cnccc4c3)nc3ccc(C(=O)NCc4cccc(C(N)=O)c4)cc32)C1 — remaining binding (binding; competition with immobilised ligand; 1 µM): 85%
Cc1cc(-n2nc(Cc3cc(F)cc(C(F)(F)F)c3)nc2C)ccc1C(N)=O — remaining binding (cell-free assay; competition with immobilised ligand; 1 µM): 100%
N[C@H]1CCN(c2nccc(-c3cnn4ncccc34)n2)C1 — remaining binding (binding; 1 µM): 100%
O=C(O)[C@@H]1[C@@H](Cn2nnc3ccccc3c2=O)CC[C@H]1C(=O)c1ccc(OCCC2CCOCC2)cc1 — remaining binding (cell-free assay; competition with immobilised ligand; 1 µM): 100%
C[C@@H]1CCN(c2nccc(-c3cnn4ncccc34)n2)C1 — remaining binding (binding; 1 µM): 100%
CS(=O)(=O)N1CCCC(NC(=O)[C@H](CCC2CCCCC2)NC(=O)c2ccc(CNC(=O)c3cnc4ccccn34)cc2)C1 (stereo partly shown) — remaining binding (cell-free assay; competition with immobilised ligand; 0.1 µM): 100%
COc1cnc(Nc2cccc(S(N)(=O)=O)c2)nc1N1CCN(c2ccccc2)C(=O)C1 — remaining binding (binding; competition with immobilised ligand; 1 µM): 100%
CN(CCCC(F)(F)F)c1nccc(-c2cnn3ncccc23)n1 — remaining binding (binding; 1 µM): 100%
CNC(=O)c1ccc(Nc2ncc(C(F)(F)F)c(NCc3nccnc3N(C)S(C)(=O)=O)n2)cc1 — remaining binding (cell-free assay; competition with immobilised ligand; 0.1 µM): 47%
O=C(c1ccc(Nc2ncc(Cl)c(-c3cc4ccccc4s3)n2)cc1)N1CCC(N2CCCC2)CC1 — remaining binding (binding; competition with immobilised ligand; 1 µM): 4.8%
c1cnn2ncc(-c3ccnc(N4CCC45COC5)n3)c2c1 — remaining binding (binding; 1 µM): 100%
O=C(NCCCN1CCOCC1)c1ccc(Nc2nccc(-c3cc4ccccc4s3)n2)cc1 — remaining binding (binding; competition with immobilised ligand; 1 µM): 48%
CN(c1nccc(-c2cnn3ncccc23)n1)C1CC1 — remaining binding (binding; 1 µM): 100%
O=C(NCC1CCOCC1)c1n[nH]cc1NC(=O)c1c(F)cccc1F — remaining binding (binding; competition with immobilised ligand; 1 µM): 85%
c1cncc(-c2cccc(Nc3nccc(NC4CCCCC4)n3)c2)c1 — remaining binding (binding; competition with immobilised ligand; 10 µM): 17%
CCc1ccccc1C(=O)Nc1n[nH]c2c(C)c(F)c(C3C(C#N)=C(C)N(C)C(C)=C3C#N)cc12 — remaining binding (cell-free assay; competition with immobilised ligand; 1 µM): 100%
F[C@@H]1CCN(c2nccc(-c3cnn4ncccc34)n2)C1 — remaining binding (binding; 1 µM): 100%
Nc1ncc2c(n1)-c1c([nH]c3ccc(C#CC4CC4)cc13)CCCC2 — remaining binding (binding; competition with immobilised ligand; 1 µM): 96%
